Screening results from PubChem.
An excerpt weighted towards active compounds, which were near 3% of everything screened.
proKLK7 act = activators of human kallikrein-7 zymogen. purified proKLK7, EDANS-DABCYL substrate fluorescence; 100% is mature enzyme control, 0% vehicle. 370,000 compounds, 0.9% hits. activation, % at 7 µM;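 active = activation above the mean of all tested compounds plus 3 SD, computed per campaign excluding outliers beyond control limits, cut at about 13% in these data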
DDE Tn6 FP inh = DD(E)-Tn6 binding inhibition, primary FP screen; P02675; Fibrin DD(E) TRITC-Tn6 fluorescence polarization displacement; inhibition, % at 8.3 µM; 370,000 compounds, 0.21% hits; AID 720509;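 active = inhibition above a per-campaign cutoff: mean of compounds within control limits plus 3 SD, cut at about 15% in these data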
PLC-beta3 inh = inhibitors of human phospholipase C beta3; 370,000 compounds, 0.18% hits; inhibition, % at 12.2 µM; Q01970; AID 720704; Purified PLC-beta3, fluorogenic substrate, fluorescence; in the data active = inhibition above about 11%
PLCg1 inh = inhibitors of human phospholipase C gamma1; 370,000 compounds, 0.84% hits; P19174; inhibition, % at 12.2 µM; purified PLC-gamma1, fluorogenic substrate, fluorescence; in the data active = inhibition above about 9.5%
Tn7 DDE FP = DD(E)-Tn7 binding inhibition, primary FP screen; P02675; FP displacement of FITC-Tn7 peptide from fibrin DD(E); 0% = median of compound wells per plate; inhibition, % at 8.3 µM; 370,000 compounds, 0.13% hits; AID 720508;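 active = inhibition above the mean of compounds falling within the control limits plus 3 SD of them, cut at about 14% in these data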
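Also added: labelled Tn7 tracer, 0.1 µM; Assay system: human fibrin DD(E) protein; Amount: 2 µM fibrin DD(E); Schedule: 10 min compound pre-incubation, 3 h probe incubation at room temperature; Repeats: one replicate per compound; Read-out basis: percent inhibition; Measured by: fluorescence polarization of the labelled Tn7 tracer.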
CendR NRP1 mod = modulators of CendR peptide binding to human neuropilin-1; FAM-RPARPAR peptide binding to NRP-1, fluorescence polarization; inhibition, % at 25 µM; O14786; 360,000 compounds, 0.85% hits;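 active = inhibition or corrected inhibition above about 18%, plus a signal ratio from 0.5 to 1.5, limit read from the data, passing the limit was not always enough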
Target sequence (O14786 whole entry, looked up): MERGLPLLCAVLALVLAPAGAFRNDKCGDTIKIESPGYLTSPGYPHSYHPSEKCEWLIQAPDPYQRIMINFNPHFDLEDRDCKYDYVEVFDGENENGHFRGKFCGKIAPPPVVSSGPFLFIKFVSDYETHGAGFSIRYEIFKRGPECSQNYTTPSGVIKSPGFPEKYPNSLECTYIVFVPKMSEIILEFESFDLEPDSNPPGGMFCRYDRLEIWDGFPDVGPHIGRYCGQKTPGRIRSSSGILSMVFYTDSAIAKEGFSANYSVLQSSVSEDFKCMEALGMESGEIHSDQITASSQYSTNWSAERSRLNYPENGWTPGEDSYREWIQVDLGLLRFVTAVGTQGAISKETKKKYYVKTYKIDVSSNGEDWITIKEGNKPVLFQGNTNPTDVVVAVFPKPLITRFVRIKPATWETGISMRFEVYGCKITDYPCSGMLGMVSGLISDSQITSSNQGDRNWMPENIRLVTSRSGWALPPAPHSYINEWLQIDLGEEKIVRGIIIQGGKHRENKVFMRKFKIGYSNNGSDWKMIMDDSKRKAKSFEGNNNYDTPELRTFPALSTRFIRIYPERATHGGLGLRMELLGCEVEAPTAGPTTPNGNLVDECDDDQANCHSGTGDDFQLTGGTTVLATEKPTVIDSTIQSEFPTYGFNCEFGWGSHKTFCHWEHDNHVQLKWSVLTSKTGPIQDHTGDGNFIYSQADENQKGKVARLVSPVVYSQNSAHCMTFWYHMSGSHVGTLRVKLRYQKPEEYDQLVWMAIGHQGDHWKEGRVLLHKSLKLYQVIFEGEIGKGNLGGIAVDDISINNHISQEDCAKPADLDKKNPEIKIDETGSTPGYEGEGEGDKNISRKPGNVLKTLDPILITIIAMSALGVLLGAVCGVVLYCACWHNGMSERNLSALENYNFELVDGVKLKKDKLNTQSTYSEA
KLK7 act conf = confirmation of human kallikrein-7 zymogen activators; shares compounds with proKLK7 act; purified proKLK7, EDANS-DABCYL substrate fluorescence; scaled: vehicle 0, mature enzyme 100; 3,200 compounds, 68% hits; activation, % at 7 µM; AID 686949;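 active = activation, as change over the incubation, above the mean of all tested compounds plus 3 SD, cut at about 13% in these data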
EDANS interfere = optically interferes with EDANS-DABCYL signal, flagging KLK7 hits; shares compounds with proKLK7 act; EDANS-DABCYL substrate fluorescence interference, no enzyme, 4 h; solvent 0%, active enzyme control 100%; activation, % at 7 µM; 3,200 compounds, 80% hits; AID 686952;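 active = activation above the all-compound mean plus 3 SD, ignoring values outside control-based bounds, cut at about 4.8% in these data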;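 note: value is the 4 h activation minus the activation read at time zero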
EDANS interf = counter-screen for kallikrein-7 activators: EDANS-DABCYL interference, dose response; shares compounds with proKLK7 act; EDANS-DABCYL peptide fluorescence interference, no enzyme; EC50, µM; 250 compounds, 20% hits;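 active = compounds that raise the fluorescence signal in this interference counterscreen, with EC50 at or below 10 µM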;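 note: intact quenched peptide substrate alone read at 355 nm excitation and 520 nm emission; signal is fluorescence gain from T0 to T4 after four hours at room temperature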
DDE Tn7 confirm = confirmation of inhibitors of Tn7 binding to human fibrin DD(E); shares compounds with Tn7 DDE FP; FP displacement of TRITC-Tn7 peptide from DD(E); 0% set at plate's compound-well median; inhibition, % at 8.3 µM; 460 compounds, 5% hits;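 active = inhibition above the campaign cutoff, the mean of compounds within control limits plus 3 SD, cut at about 14% in these data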;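 note: displacers lower polarization since freed probe rises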
Tn7 DDE ctr = DD(E)-Tn7 binding inhibition, counter-screen; shares compounds with Tn7 DDE FP; fibrin DD(E), TRITC-Tn7 probe displacement, fluorescence polarization; inhibition, % at 8.3 µM; 460 compounds, 3% hits;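 active = inhibition above the cutoff, the mean of compounds lying between the control bounds plus 3 SD of those compounds, cut at about 17% in these data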
DDE Tn6 FP ctr = counter-screen for inhibitors of Tn6 peptide binding to fibrin DD(E); shares compounds with DDE Tn6 FP inh; TRITC-Tn6 fluorescence polarization displacement; 0% = median of compound wells, not DMSO; inhibition, % at 8.3 µM; 680 compounds, 2% hits; AID 720621;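 active = inhibition above the mean of test compounds lying between the control limits plus 3 SD of those, cut at about 14% in these data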
DDE Tn6 confirm = confirmation of inhibitors of Tn6 binding to human fibrin DD(E) | shares compounds with DDE Tn6 FP inh | FP displacement of TRITC-Tn6 peptide from DD(E); 0% = per-plate median of test wells | inhibition, % at 8.3 µM | 680 compounds, 10% hits | AID 720631;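 active = inhibition above the mean of compounds lying within the control limits plus 3 SD, cut at about 16% in these data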
Large screens that a line does not name were inactive (follow-up assays come after a bar, where shown).

COc1ccccc1N	none (no result: CendR NRP1 mod)
CN(c1ccc(O)cc1)c1ccc([N+](=O)[O-])c2nonc12	none
O=c1ccc2cc(O[C@@H]3O[C@@H](CO)[C@H](O)[C@@H](O)[C@@H]3O)c(O)cc2o1	proKLK7 act 65.5 | KLK7 act conf 76.7 | EDANS interfere 83.7
Cc1cccc(N2CCc3c2nc2ccccc2c3N)c1	proKLK7 act 21.9 | KLK7 act conf inactive | EDANS interfere inactive
O=C1NC(=O)C(=Cc2cc3c(cc2[N+](=O)[O-])OCO3)C(=O)N1	proKLK7 act 14.8 | KLK7 act conf inactive | EDANS interfere 7.9
CCc1nccc2c1[nH]c1ccccc12	proKLK7 act 45.6 | KLK7 act conf 47.2 | EDANS interfere 46.1
C=CC1C[N+]2(C)CCC1CC2C(O)c1ccnc2ccccc12 (centres undefined)	none (no result: CendR NRP1 mod)
CC[C@@H]1C[C@H]2CC[C@H](O2)[C@H](C)C(=O)O[C@@H](C)C[C@@H]2CC[C@@H](O2)[C@@H](C)C(=O)O[C@H](C)C[C@H]2CC[C@H](O2)[C@H](C)C(=O)O[C@@H](C)C[C@@H]2CC[C@@H](O2)[C@@H](C)C(=O)O1	none (no result: CendR NRP1 mod)
Cc1c(-c2cccc(Cl)c2)nc2ccccc2c1C(=O)N1CCC2(CC1)OCCO2	none
COc1ccc(N2C(=O)NC(=O)/C(=C\c3ccccc3[N+](=O)[O-])C2=O)cc1	none
O=S(=O)(c1ccc2ccccc2c1)N1Cc2cc(Br)ccc2-n2nncc2C1	none (no result: CendR NRP1 mod)
CC(C)(C)n1nnnc1C1CN=C(c2ccccc2)c2cc(Cl)ccc2N1 (centres undefined)	none (no result: CendR NRP1 mod)
Cc1cc(=O)oc2cc(OCC(=O)N3C[C@H]4C[C@@H](C3)c3cccc(=O)n3C4)c(Cl)cc12	none
CN(C)c1ccc(C=C2C(=O)NC(=O)NC2=O)cc1[N+](=O)[O-]	none
COCCN1Cc2cc(=O)n3c([nH]c4ccccc43)c2C1=N	proKLK7 act 22.1 | KLK7 act conf 18.9 | EDANS interfere inactive | EDANS interf inactive
Nc1ccc2nonc2c1[N+](=O)[O-]	Tn7 DDE FP 20.0 | DDE Tn7 confirm inactive | Tn7 DDE ctr inactive
Cc1ccc2nc(-c3ccc(CN4CCC(n5c(=O)[nH]c6cc(Cl)ccc65)CC4)cc3)c(-c3ccccc3)nc2c1	none (no result: CendR NRP1 mod)
c1ccc2c(c1)[nH]c1cnccc12	proKLK7 act 46.3 | KLK7 act conf 17.9 | EDANS interfere 21.5
Cc1c2ccncc2c(C)c2c1[nH]c1ccccc12	none (no result: proKLK7 act, DDE Tn6 FP inh, PLC-beta3 inh, PLCg1 inh, Tn7 DDE FP)
C=CCOC(=O)COc1cc(C)cc2oc(=O)c3c(c12)CCC3	proKLK7 act 40.7 | KLK7 act conf 44.2 | EDANS interfere 44.5
O=C(c1cc(-c2ccccc2)nc2ccccc12)N1CCC2(CC1)OCCO2	none
Cc1nccc2c1[nH]c1ccccc12	proKLK7 act 36.5 | KLK7 act conf 31.6 | EDANS interfere 36.0
Cc1[nH]c2ccccc2c1CCN	none
O=C(NC1CN2CCC1CC2)c1ccc(Cl)cc1 (centres undefined)	none (no result: CendR NRP1 mod)
O=C(O)c1cc(S(=O)(=O)N2CC3CC(C2)c2cccc(=O)n2C3)ccc1F (centres undefined)	none (no result: CendR NRP1 mod)
N#Cc1ccc(NC(=S)N2Cc3cc(Br)ccc3-n3nncc3C2)cc1	none (no result: CendR NRP1 mod)
CN1C(=O)N(C)C(=O)C2(Sc3ccccc3C2=O)C1=O	proKLK7 act 12.8 | KLK7 act conf 247.1 | EDANS interfere 232.8
c1ccc2oc(-c3ccc4c(c3)CNCc3cnnn3-4)cc2c1	proKLK7 act 22.0 | KLK7 act conf 18.9 | EDANS interfere 19.1
COc1cc(CCN)c(OC)cc1C	none (no result: CendR NRP1 mod)
O=C(c1cccn2c(=O)c3cc(Cl)ccc3nc12)N1CCC2(CC1)OCCO2	proKLK7 act 14.2 | KLK7 act conf 57.7 | EDANS interfere 73.3
FC(F)(F)c1cccc(NC2=NCCCS2)c1	Tn7 DDE FP 13.8 | DDE Tn7 confirm inactive | Tn7 DDE ctr inactive
C[C@@H]1CNCCN1c1ccc(N2CC[C@@H](O)C2)c(C#N)c1	none (no result: CendR NRP1 mod)
O=C(c1cccn2c(=O)c3ccccc3nc12)N1CCC2(CC1)OCCO2	proKLK7 act 39.8 | KLK7 act conf 41.6 | EDANS interfere 49.2
Cc1cc(=O)oc2cc(OCC(=O)N3CCN(C(C)c4ccccc4)CC3)c(Cl)cc12 (centres undefined)	proKLK7 act 37.7 | KLK7 act conf 63.1 | EDANS interfere 75.2
O=C(NCCN1CCC2(CC1)C(=O)NCN2c1ccccc1)c1cccnc1Cl	none (no result: CendR NRP1 mod)
N#C[C@H](O[C@@H]1O[C@H](CO[C@@H]2O[C@H](CO)[C@@H](O)[C@H](O)[C@H]2O)[C@@H](O)[C@H](O)[C@H]1O)c1ccccc1	none
O=[N+]([O-])c1ccc(NCc2ccccc2)c2nonc12	DDE Tn6 FP inh 21.3, Tn7 DDE FP 61.1 (no result: CendR NRP1 mod) | DDE Tn7 confirm 46.2 | Tn7 DDE ctr 27.1 | DDE Tn6 FP ctr 46.2 | DDE Tn6 confirm 27.1
Nc1ccc2ccc3cccc[n+]3c2c1	proKLK7 act 94.8, Tn7 DDE FP 69.7 | KLK7 act conf 72.7 | EDANS interfere 66.2 | DDE Tn7 confirm 24.8 | Tn7 DDE ctr inactive
Cc1cccc(N2C(=O)NC(=O)/C(=C/c3cc4c(cc3[N+](=O)[O-])OCO4)C2=O)c1	proKLK7 act 15.9 | KLK7 act conf 75.7 | EDANS interfere 76.4
O=c1cc(C(F)(F)F)c2cc3c4c(c2o1)CCCN4CCC3	Tn7 DDE FP 32.9 | DDE Tn7 confirm inactive | Tn7 DDE ctr inactive
